Measurements pooled from the literature.
Protocols differ between the studies behind these lines.
Cell line: U-87 MG
Effect on: cell growth or viability

Cn1nnc2c(Cl)ncn2c1=O — IC50 (resazurin; 7 days): 15 µM
Fc1ccc2c(CNCC3(N4CCC(F)C4)COC3)c[nH]c2c1 (centres unmarked) — viability (30 µM; 48 h): 97.6%
Cc1ccc(C(=O)Nc2ccc(Oc3cc4cnn(C)c4cc3-c3cn[nH]c3)c(F)c2)c(=O)n1-c1ccc(F)cc1 — IC50 (ATP luminescence): 0.129 µM
COc1cc(Nc2nccc(-c3cnn4nc(OC)ccc34)n2)cc(C(F)(F)F)c1 — IC50 (ATP luminescence): 0.84 µM
Oc1c(C(c2ccc(F)cc2)N2CCCCC2)ccc2c1CCC2 (centres unmarked) — inhibition (MTT; 30 µM): 28%
CC(C)C[C@H](NC(=O)[C@H](Cc1ccccc1)NC(=O)c1cnccn1)B(O)O — IC50 (ATP luminescence): 0.02 µM
Cn1nnc2c(-c3ccccc3)ncn2c1=O — IC50 (resazurin; 7 days): 9 µM
COc1cccc2c1C(=O)c1c(O)c3c(c(O)c1C2=O)C[C@@](O)(C(=O)CO)C[C@@H]3O[C@H]1C[C@H](N)[C@H](O)[C@H](C)O1 — IC50 (SRB): 0.1 µM
COc1cccc2c1C(=O)c1c(O)c3c(c(O)c1C2=O)C[C@@](O)(C(=O)CO)C[C@@H]3O[C@H]1C[C@H](N)[C@H](O)[C@H](C)O1 — IC50 (WST-1; 72 h): 0.04 µM
FC1CCN(C2(CNCc3ccc(-c4ccccc4)o3)COC2)C1 (centres unmarked) — viability (30 µM; 48 h): 46.6%
Cn1nnc2c(C(N)=O)ncn2c1=O — IC50 (resazurin; 7 days): 51 µM
Fc1ccc2[nH]cc(CNCC3(N4CCC(F)C4)COC3)c2c1 (centres unmarked) — viability (30 µM; 48 h): 94.6%
Cc1cc(NC(=O)c2cccc3cc(-c4cccc5[nH]nc(N)c45)ccc23)ccc1F — IC50 (CCK-8; 72 h): > 20 µM
c1cc2c(cc1CNCC1(N3CCCC3)COC1)OCCO2 — viability (30 µM; 48 h): 95.7%
Cn1nnc2c(C(N)=O)ncn2c1=O — IC50 (MTT; 72 h): 596 µM
CCN(CC)C(=O)c1ncn2c(=O)n(C)nnc12 — IC50 (resazurin; 7 days): 80 µM
c1cc2cc(CNCC3(N4CCCC4)COC3)ccc2[nH]1 — viability (30 µM; 48 h): 98.6%
